From PubChem BioAssay
Shown are actives, neighbours in structure and some others; about 12% of the full set was active somewhere.
L major viab: Leishmania major promastigote growth inhibition; Leishmania major promastigotes, resazurin fluorescence viability; inhibition, % at 10 µM; hit rate 9% among 200,000; AID 1063; in the data active = inhibition above about 50%;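 note: promastigotes grown with compound for 44 hours at 28 °C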
ROMK primary: human ROMK K+ channel modulation, primary screen; Tet-inducible ROMK, thallium flux fluorescence; actives lie on both sides; B-score at 10 µM; hit rate 2% among 130,000; P48048;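 active = signal ratio slope over the read window, or its plate-corrected B-score, at least 3 SD from the plate mean, either direction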;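 note: B-score of the F/F0 ratio slope over 7 to 12 s after thallium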
Target sequence (P48048 whole entry, looked up): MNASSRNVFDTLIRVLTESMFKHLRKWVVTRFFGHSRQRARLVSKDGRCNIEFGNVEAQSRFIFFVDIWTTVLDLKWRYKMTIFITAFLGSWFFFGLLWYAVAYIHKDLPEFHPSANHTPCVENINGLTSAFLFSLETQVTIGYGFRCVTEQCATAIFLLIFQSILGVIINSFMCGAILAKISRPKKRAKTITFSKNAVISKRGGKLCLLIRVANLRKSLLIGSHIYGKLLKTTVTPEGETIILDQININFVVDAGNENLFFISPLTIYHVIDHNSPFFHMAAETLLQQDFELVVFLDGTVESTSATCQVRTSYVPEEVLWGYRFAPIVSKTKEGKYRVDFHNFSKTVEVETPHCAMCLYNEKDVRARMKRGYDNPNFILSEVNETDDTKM
WT yeast gro inh: growth inhibition of WT yeast, mitochondrial fusion screen; mitochondrial fusion phenotypic screen, WT strain; inhibition, % at 10 µM; AID 1362; hit rate 2.1% among 190,000; in the data active = inhibition above about 58%; tested in S. cerevisiae
Cl transport mod: modulators of human KCC2 chloride dependent transport | B-score of Tl+ flux slope (higher = more flux/activation; lower = inhibition) at 10 µM | hit rate 2.2% among 190,000 | AID 1456 | KCC2 cells, thallium flux FluoZin-2 fluorescence;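 active = thallium flux slope and its plate-corrected score both differing from the plate sample mean at a set confidence after two filtering rounds, in either direction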;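 note: slope of fluorescence scaled to starting intensity during 10 to 20 s after thallium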
Diaph act CS: activates diaphorase or chemically reduces, flagging diaphorase assay artifacts | activation factor at 20 µM | Diaphorase/resazurin coupled assay, resorufin fluorescence, 16 min; stronger effect = higher value; 1 = vehicle wells, 0 = NADH-free wells | AID 1229 | hit rate 0.005% among 190,000;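 active = diaphorase activity raised at least twofold by the compound at 20 µM; inactive = activation factor below 2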
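Test system: Clostridium kluyveri diaphorase, purified enzyme. Buffer or medium: 50 mM HEPES pH 7.4 buffer plus MgCl2 and Tween 20. Also added: 0.114 mM NADH and 0.1 mM resazurin, final amounts. Dosing: compound 20 µM once, DMSO 1%. Schedule: 16 min enzyme reaction, ambient temperature. Detection: fluorescence of resorufin, 544 nm excitation, 590 nm emission.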
Diaphorase inh: counter-screen for diaphorase-based assays: diaphorase inhibitors and chemical oxidizers; inhibition, % at 20 µM; AID 1217; diaphorase resazurin-to-resorufin fluorescence, NADH, 16 min; bacterial (C. kluyveri) enzyme, not human; hit rate 0.69% among 190,000;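 active = primary screen inhibition at 20 µM above a set limit, cut at about 50% in these data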
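System: Bacterial diaphorase enzyme (C. kluyveri) | Incubation: 16-min room-temperature incubation before reading | Benchmarks: No-NADH positive control and DMSO neutral control | Measured by: Resorufin fluorescence 544/590 nm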
Hits are given with their value; i = inactive; nt = no result given.

SMILES | L major viab | ROMK primary | WT yeast gro inh | Cl transport mod | Diaph act CS | Diaphorase inh
CCc1ccc(C(=O)COC(=O)CNC(=O)COc2ccccc2)cc1 | i | i | i | i | i | i
O=[N+]([O-])c1ccc(S(=O)(=O)NCCN2CCOCC2)cc1 | i | i | i | i | nt | nt
O=C(COC(=O)c1ccc([N+](=O)[O-])s1)NC(=O)NCc1ccccc1 | 93 | i | i | i | i | i
Nc1nc(-c2ccccc2)nc2sc3c(c12)CCCC3 | 60 | i | i | i | i | i
CCN1C(=O)[C@H]2[C@H]3[C@H](O)[C@H](O)C/C(=N\O[C@H](C)c4cn([C@H](CO)Cc5ccccc5)nn4)[C@@H]3CC[C@H]2C1=O | i | i | i | i | i | i
O=C(Nc1nnc(-c2ccco2)o1)c1ccc2ccccc2c1 | 69 | i | i | 38 | i | i
O=C(NCCCN1CCOCC1)c1ccc(-c2ccc(Cl)cc2)o1 | i | i | i | i | i | i
C=C(C)C1CC=C(C)/C(=N/NC(=O)c2ccc(NC(=O)CCC)cc2)C1 (configuration not stated) | 100 | i | i | i | i | i
Cc1nc([N+](=O)[O-])c(Br)n1CC(=O)c1ccc(Br)cc1 | 98 | i | i | i | i | i
O=C(NCc1ccc(S(=O)(=O)Nc2ccccc2Cl)s1)c1ccccc1 | nt | nt | nt | i | nt | nt
CCCCCC(=O)N/N=C(\C)c1ccc(N2CCCCC2)cc1 | i | i | i | i | i | i
Cc1ncsc1C(=O)N1N=C2/C(=C/c3ccccc3)CCCC2C1c1ccccc1 (configuration not stated) | 99 | nt | 71 | nt | i | i
S=C(NC1CCCC1)N1CCN(c2ccc(Cl)cc2)CC1 | i | i | i | i | i | i
CCC1=NN2C(=N)/C(=C\c3ccc(SCc4ccco4)o3)C(=O)N=C2S1 | i | nt | i | nt | i | 56
Cc1nc(NC(=O)c2cccs2)ccc1Br | i | i | i | i | i | i
O=C(c1cnsn1)N1CCC(CO)(Cc2cccc(F)c2)CC1 | i | nt | i | nt | i | i
CCOC(=O)C1=C(c2ccccc2)Nc2ncnn2C1c1cccc(OC)c1OC (configuration not stated) | 100 | nt | i | i | i | i
COc1cc(/C=N/NC(=O)C2C3CCCCC32C)cc(Br)c1O (configuration not stated) | i | nt | i | i | i | i
O=C(O)c1ccc(N/N=C/c2ccc(F)c(F)c2)cc1 | i | nt | i | i | i | i
Cc1ccc(S(=O)(=O)CC(CN2CCCCC2)N2CCCCC2)cc1 (configuration not stated) | 97 | i | i | i | i | i
CCN(Cc1ccccc1)C(c1ccccn1)c1nnnn1C1CCCCC1 (configuration not stated) | i | nt | i | i | i | i
FC(F)(F)c1cccc(NC(=S)NNC(=S)NCc2ccccc2)c1 | i | nt | i | i | i | i
CS(=O)(=O)N(C(=O)NC(=O)NC12CC3CC(CC(C3)C1)C2)C1CCCCC1 | i | i | i | i | i | i
Cc1ccc(NP(=O)(Nc2ccc(C)cc2)Nc2ccc(C)cc2)cc1 | 57.6 | i | i | i | i | i
O=[N+]([O-])c1ccc(-c2ccc(/C=N/Nc3nc(N4CCCC4)nc(N4CCCC4)n3)o2)cc1 | i | i | i | i | i | i
SMILES | L major viab | ROMK primary | WT yeast gro inh | Cl transport mod | Diaph act CS | Diaphorase inh
COc1cccc(NC(=O)CC2C(=O)NC3CCCCC3N2C(=O)c2ccc(F)cc2)c1 (configuration not stated) | i | nt | i | nt | i | i
COc1ccccc1NC(=S)NC(NC(=O)CC(C)C)C(Cl)(Cl)Cl (configuration not stated) | i | i | i | i | i | i
COc1cc(CNn2c(C)n[nH]c2=S)cc(Cl)c1OCc1ccc(F)cc1 | i | i | 70.8 | i | i | i
COC(=O)c1ccc(N=Cc2c(C(F)(F)F)[nH][nH]c2=O)cc1 | i | i | i | i | i | i
O=C(C1CCN(S(=O)(=O)c2ccccc2[N+](=O)[O-])CC1)N1CCOCC1 | i | i | i | i | i | i
CC1=[N+](C)c2ccc3ccccc3c2C1(C)C | 93 | i | 79 | i | i | i
Cc1cccc(N(CC(=O)NCCSCc2ccco2)S(=O)(=O)c2ccccc2)c1 | 61 | nt | i | nt | i | i
Clc1ccc(OCCN2CCCCC2)cc1Cl | 79 | i | i | i | i | i
O=C(Nc1cc(C(F)(F)F)ccc1N1CCOCC1)c1ccc(Cl)nc1 | 100 | i | i | i | i | i
S=C(Nc1ccccc1)Nc1nc2ccccc2n1CCOc1ccc(Cl)cc1 | 66 | nt | i | i | i | i
C/C(=N\NC(=O)c1nn(C)cc1Cl)c1ccncc1 | i | i | i | i | i | i
Cc1nc2ccccc2c(=O)n1/N=C/c1cn(-c2ccccc2)nc1-c1cccs1 | 56 | nt | i | i | i | i
Cc1cccc(OCC(=O)NC2CCCc3ccccc32)c1C (configuration not stated) | 60.7 | i | i | i | i | i
CC(O/N=C\c1ccccc1O)C(=O)Nc1ccccc1C(=O)N1CCOCC1 (configuration not stated) | i | nt | i | i | i | i
CCOC(=O)Cn1nnnc1C(CC)N(Cc1cccs1)Cc1cc2ccc(OC)cc2[nH]c1=O (configuration not stated) | 99 | nt | i | i | i | i
O=C(NCc1ccc2c(c1)OCO2)Nc1cccc2ccccc12 | nt | nt | nt | i | nt | nt
COc1cc(-c2noc(C)n2)cc(OC)c1OC | nt | i | nt | i | nt | nt
Cc1ccc(S(=O)(=O)c2cc3c(=O)n4ccccc4nc3n(Cc3ccco3)c2=N)cc1 | 62 | i | i | i | i | i
O=C(NCc1ccc(Cl)cc1)C(=O)N/N=C/c1ccc(Br)cc1 | i | i | i | i | i | i
CCCc1[nH][nH]c(=O)c1C(c1ccc(Br)cc1)C(C#N)C#N (configuration not stated) | 50 | nt | i | i | i | i
CCCCCC(=O)N/N=C/c1ccc([N+](=O)[O-])o1 | 84.8 | nt | i | i | i | i
Cc1c(OCc2ccccc2)cccc1OCc1ccccc1 | i | i | 65.6 | i | i | i
CCOC(=O)C1CCCN(CCCc2ccccc2)C1 (configuration not stated) | 51 | i | i | nt | i | i
